The source of these data is PMC3566393 (Biological Trace Element Research, 2012).

SMILES strings stand for the structures. Where two headings read alike, the source gives them in different places.

In general, IC50 refers to the concentration that inhibits the measured activity by half.

One series addresses rat TRPV1 (Rattus norvegicus, UniProt O35433). The series can be described thus: Vanilloid-induced 45Ca2+ uptake in TRPV1/HaCaT cells. The series is classed as cell-based. To be noted: for Effect on CAPS-induced 45Ca2+ uptake (in words): 2 μM CAPS, up to highest concentration 4 mM.
The conditions of series [1]: 1:1 complexes; cited from earlier work.
The conditions of series [2]: cited from earlier work.
In a further series the target is wild-type TRPV1 (Rattus norvegicus, UniProt O35433). Nature of the series: CAPS-evoked 45Ca2+ influx in cells transiently transfected with wild-type TRPV1. The series is classed as cell-based. The conditions noted are these: read-out: IC50, 45Ca2+ influx, 4 μM CAPS.
Chain of wild-type TRPV1 (O35433 whole entry): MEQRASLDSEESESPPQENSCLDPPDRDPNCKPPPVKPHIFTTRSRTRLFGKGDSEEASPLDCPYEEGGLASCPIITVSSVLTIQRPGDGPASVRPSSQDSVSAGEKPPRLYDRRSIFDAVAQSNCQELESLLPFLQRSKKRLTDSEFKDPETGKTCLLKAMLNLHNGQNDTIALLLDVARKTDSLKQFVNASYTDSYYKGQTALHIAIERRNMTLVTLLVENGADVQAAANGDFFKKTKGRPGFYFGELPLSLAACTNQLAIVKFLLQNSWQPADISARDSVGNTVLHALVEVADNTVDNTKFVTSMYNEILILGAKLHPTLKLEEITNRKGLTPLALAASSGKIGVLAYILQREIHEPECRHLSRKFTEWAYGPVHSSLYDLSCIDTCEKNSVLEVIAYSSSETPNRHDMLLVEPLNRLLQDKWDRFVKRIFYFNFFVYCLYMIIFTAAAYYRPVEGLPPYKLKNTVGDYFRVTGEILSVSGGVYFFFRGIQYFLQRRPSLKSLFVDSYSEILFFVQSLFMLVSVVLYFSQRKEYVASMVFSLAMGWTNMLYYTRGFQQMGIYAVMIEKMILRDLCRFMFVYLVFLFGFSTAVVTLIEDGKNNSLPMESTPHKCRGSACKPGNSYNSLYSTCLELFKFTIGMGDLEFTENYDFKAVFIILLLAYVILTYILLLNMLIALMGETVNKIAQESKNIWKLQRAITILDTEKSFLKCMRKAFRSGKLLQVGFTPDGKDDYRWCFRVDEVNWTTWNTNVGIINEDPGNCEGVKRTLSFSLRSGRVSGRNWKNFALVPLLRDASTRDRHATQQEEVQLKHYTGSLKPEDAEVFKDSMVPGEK
In series [3] the test system is TRPV1+ dorsal root ganglion neurons. Nature of the series: Cobalt histochemistry in primary DRG sensory neuron cultures. The class given is cell-based, rat. The conditions noted are these: 20 μM CAPS, Co2+-uptake medium.
Another series relates to CD1 mice. The series can be described thus: Eye wipe test. The series is classed as in vivo. To be noted: 100 μM CAPS dropped into the eye with 1 mM CoCl2 or 5 μM CapZ, n = 8. Put shortly: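 Defensive eye-wiping movements were then counted. Data were means ± SD from eight independent experiments. Inhibition was tested by paired t test (P < 0.05).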
The target of the next series is rat TRPV1 Y627W mutant (Rattus norvegicus, UniProt O35433, Y627W). Nature of the series: CAPS-evoked 45Ca2+ influx in cells expressing the TRPV1 Y627W point mutant. The class given is cell-based. To be noted: read-out: IC50, 45Ca2+ influx, 4 μM CAPS.
Chain of rat TRPV1 Y627W mutant (O35433 whole entry Y627W): as the sequence (O35433 whole entry) above, with Y627W counted along it
The test system of a further series is 3T3 cell line. Nature of the series: Cobalt histochemistry on 3T3 cell line without TRPV1. The series is classed as cell-based. The conditions noted are these: 20 μM CAPS + 5 mM Co2+.
The next series addresses rat TRPV1 E651W mutant (Rattus norvegicus, UniProt O35433, E651W). The series can be described thus: CAPS-evoked 45Ca2+ influx in cells expressing the TRPV1 E651W point mutant. The class given is cell-based. The conditions noted are these: read-out: IC50, 45Ca2+ influx, 4 μM CAPS.
The target of series [4] is T1, TRPV1 (Rattus norvegicus, UniProt O35433). The series can be described thus: Cobalt histochemistry on 3T3 cell line expressing TRPV1 ectopically. To be noted: 10 min, ± S.D. The series is classed as cell-based.
T1 sequence (O35433 whole entry): as the sequence (O35433 whole entry) above
The target in a further series is rat TRPV1 N628W mutant (Rattus norvegicus, UniProt O35433, N628W). The series can be described thus: CAPS-evoked 45Ca2+ influx in cells expressing the TRPV1 N628W point mutant. The class given is cell-based. The conditions noted are these: read-out: IC50, 45Ca2+ influx, 4 μM CAPS.
Chain of rat TRPV1 N628W mutant (O35433 whole entry N628W): as the sequence (O35433 whole entry) above, with N628W counted along it
A further series addresses rat TRPV1 D646N mutant (Rattus norvegicus, UniProt O35433, D646N). Nature of the series: CAPS-evoked 45Ca2+ influx in cells expressing the TRPV1 D646N point mutant. The series is classed as cell-based. The conditions noted are these: read-out: IC50, 45Ca2+ influx, 4 μM CAPS.
For series [5], the target named is T1, TRPV1. Nature of the series: Cobalt histochemistry on HaCaT cell line expressing TRPV1 ectopically. The conditions noted are these: 20 μM CAPS + 5 mM Co2+; CapZ 300 nM-100 μM, RuRed 500 nM-100 μM. The series is classed as cell-based.
The next series has as its target TRPV1/3T3 cells (Rattus norvegicus, UniProt O35433). Nature of the series: CAPS-induced TRPV1-mediated 45Ca2+ accumulation with VGCC blocker. To be noted: data not shown. The series is classed as cell-based.

Chain of rat TRPV1 (O35433 whole entry): as the sequence (O35433 whole entry) above
Chain of rat TRPV1 E651W mutant (O35433 whole entry E651W): as the sequence (O35433 whole entry) above, with E651W counted along it
Chain of rat TRPV1 D646N mutant (O35433 whole entry D646N): as the sequence (O35433 whole entry) above, with D646N counted along it
Chain of TRPV1/3T3 cells (O35433 whole entry): as the sequence (O35433 whole entry) above

For `[La+3]` [La^3+], at rat TRPV1 (TRPV1/HaCaT cells), the “Effect on CAPS-induced 45Ca2+ uptake (in words)” value (from here on “Effect … (in words)”) is listed as “little or no effect”.

With `[Zn+2]` [Zn^2+], the “Effect … (in words)” value on rat TRPV1 (TRPV1/HaCaT cells) is given as “only partial inhibitor”. Further, at rat TRPV1 (TRPV1/HaCaT cells, CAPS-induced 45Ca2+ uptake), the “Decrease of the maximal ion influx achieved” value is 30%. Moreover, in [1], the “Stability constant of the complex formed between M2+ and tryptophan” value (shortened to “Stability constant”) is 5.00 ± 0.08. Also, the Ionic radius in [2] is listed as 74 picometres.

Consider `[Co+2]` [Co^2+], for which the IC50 on rat TRPV1 (read-out: IC50 of Co2+, in the presence of 0 μM cold Ca2+) turned out to be 7.94 µM; on rat TRPV1 (read-out: IC50 of Co2+, in the presence of 0.0625 μM CAPS), 94.8 µM; on rat TRPV1 (read-out: IC50 of Co2+, in the presence of 0.125 μM CAPS) it was 58 µM; on rat TRPV1 (read-out: IC50 of Co2+, in the presence of 0.25 μM CAPS), 73.2 µM; at rat TRPV1 (read-out: IC50 of Co2+, in the presence of 0.5 μM CAPS), 32.6 µM; at rat TRPV1 (read-out: IC50 of Co2+, in the presence of 1 μM CAPS), 19.2 µM. Besides, the IC50 on rat TRPV1 (read-out: IC50 of Co2+, in the presence of 2 μM CAPS) worked out at 22.6 µM; on rat TRPV1 (read-out: IC50 of Co2+, in the presence of 4 μM CAPS), 15.6 µM; at rat TRPV1 (read-out: IC50 of Co2+, in the presence of 15.625 μM cold Ca2+), 51.2 µM; on rat TRPV1 (read-out: IC50 of Co2+, in the presence of 31.25 μM cold Ca2+), 72.7 µM; on rat TRPV1 (read-out: IC50 of Co2+, in the presence of 62.5 μM cold Ca2+), 79.1 µM; at rat TRPV1 (read-out: IC50 of Co2+, in the presence of 125 μM cold Ca2+) it was 189 µM. Besides, the IC50 at wild-type TRPV1 turned out to be 18.3 µM; on rat TRPV1 Y627W mutant it was 18.6 µM; at rat TRPV1 E651W mutant, 15.3 µM; at rat TRPV1 N628W mutant, 16.4 µM; on rat TRPV1 D646N mutant, 25.7 µM. Besides, the “CAPS-induced Co2+ accumulation in sensory neurons” value in series [3] was “enters into the cytosol of specific PNS sensory neurons”. Moreover, the “Stability constant” value in [1] is on record as 4.34 ± 0.07. Moreover, the “Effect on vanilloid-evoked eye wiping movements” value in the series on CD1 mice was “decreased the frequency of vanilloid-evoked defending movements”. Moreover, the “Co2+ staining in the absence of TRPV1” value with 3T3 cell line is recorded as “No substantial staining”. Further, in series [2], the Ionic radius is 65 picometres. Besides, on TRPV1 [4] (CAPS + Co2+ (20 μM CAPS + 5 mM Co2+), n = 111), the “Mean gray value (intracellular CoS)” value is on record as 124.4 ± 21.51.

As for `[Cu+2]` [Cu^2+], in series [1], the “Stability constant” value is 8.05 ± 0.05. The Ionic radius in [2] is listed as 73 picometres.

As to `[Mn+2]` [Mn^2+], the “Effect … (in words)” value on rat TRPV1 (TRPV1/HaCaT cells) is on record as “little or no effect”. Moreover, the “Stability constant” value in series [1] is listed as 3.34 ± 0.05. Also, in series [2], the Ionic radius is 67 picometres.

On to `[Mg+2]` [Mg^2+], for which the “Effect … (in words)” value at rat TRPV1 (TRPV1/HaCaT cells) is “little or no effect”. Further, in series [1], the “Stability constant” value is reported as 2.84 ± 0.08. In addition, in series [2], the Ionic radius is 72 picometres.

Consider `Oc1cc2c(cc1O)CN(C(=S)NCCc1ccc(Cl)cc1)CCC2` [CapZ, capsazepine, reference compound], for which, in the series with CD1 mice, the “Effect on vanilloid-evoked eye wiping movements” value is given as “Inhibition”. Further, the “Effect on CAPS-induced cellular Co2+ accumulation” value on TRPV1 [5] was “inhibited the cellular entry of Co^2+ in a dose-dependent manner”. The “Mean gray value (intracellular CoS)” value at TRPV1 [4] (CAPS + Co2+ + CapZ (5 μM CapZ), n = 100) came to 76.92 ± 22.21.

Consider `N.N.N.N.N.N.N.N.N.N.N.N.N.N.[Cl-].[Cl-].[Cl-].[Cl-].[Cl-].[Cl-].[O-2].[O-2].[Ru+3].[Ru+3].[Ru+4]` [RuRed, Ruthenium Red, reference compound], for which the IC50 was determined as 0.87 µM on wild-type TRPV1; 0.26 µM on rat TRPV1 Y627W mutant; 0.94 µM at rat TRPV1 E651W mutant; 1.33 µM on rat TRPV1 N628W mutant; 12.8 µM on rat TRPV1 D646N mutant. At TRPV1 [5], the “Effect on CAPS-induced cellular Co2+ accumulation” value is on record as “blocked”.

`COc1cc(CNC(=O)CCCC/C=C/C(C)C)ccc1O` [CAPS, capsaicin, reference compound]: on rat TRPV1 (pH 7.5, 45Ca2+ uptake assay), the “Concentration causing full activation (EC100) of TRPV1” value is reported as “Approximately 1 μM”.

In the case of `COC(=O)C1=C(C)NC(C)=C(C(=O)OCC(C)C)C1c1ccccc1[N+](=O)[O-]` (stereo not shown) [nisoldipine], on TRPV1/3T3 cells, the “Effect on CAPS-induced TRPV1-mediated 45Ca2+ accumulation” value is reported as “did not decrease”.

For `[Ca+2]` [Ca^2+], the “Stability constant” value in series [1] is on record as 2.55 ± 0.08. For the same compound, the Ionic radius in [2] was 100 picometres.

In turn, `CN(C)CCC=C1c2ccccc2CCc2ccccc21` [AMI, Amitriptyline, reference compound] returned an IC50 against rat TRPV1 of 20 µM.

Turning to `[Ni+2]` [Ni^2+], the “Stability constant” value in series [1] is recorded as 5.31 ± 0.06. Further, the Ionic radius in series [2] is reported as 69 picometres.
